According to ChEMBL document CHEMBL3297710, “Polyhydroxy cyclohexanols from a Dendrodochium sp. fungus associated with the sea cucumber Holothuria nobilis Selenka” (J Nat Prod, 2014):
Calls of active or inactive are those of the source. No cut-off for these calls is given here.

Legend:
Nakaseomyces glabratus = test: Antifungal activity against Candida glabrata 537 assessed as growth inhibition by automatic microplate reader analysis; type: functional
Method in brief: (§1)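 Broth microdilution growth read by optical density at 630 nm on a microplate reader. MIC80 was taken as the first well showing roughly 80% growth reduction relative to the drug-free well.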

A549 = test: Cytotoxicity against human A549 cells assessed as growth inhibition by MTT assay; type: functional, cell-based
Method in brief: (§2)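 Modified MTT colorimetric assay on human lung adenocarcinoma A549 and human osteosarcoma MG63 cells, with adriamycin as the positive control.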

Candida albicans [1] = test: Antifungal activity against Candida albicans SC5314 assessed as growth inhibition by automatic microplate reader analysis; type: functional; method in brief: as §1
Trichophyton rubrum = test: Antifungal activity against Trichophyton rubrum Cmccftla assessed as growth inhibition by automatic microplate reader analysis; type: functional; method in brief: as §1
Candida parapsilosis = test: Antifungal activity against Candida parapsilosis 22019 assessed as growth inhibition by automatic microplate reader analysis; type: functional; settings: Lodderomyces parapsilosis; method in brief: as §1
MG-63 = test: Cytotoxicity against human MG63 cells assessed as growth inhibition by MTT assay; type: functional, cell-based; method in brief: as §2
Candida albicans [2] = test: Antifungal activity against Candida albicans Y0109 assessed as growth inhibition by automatic microplate reader analysis; type: functional; method in brief: as §1
Nannizzia gypsea = test: Antifungal activity against Microsporum gypseum Cmccfmza assessed as growth inhibition by automatic microplate reader analysis; type: functional; method in brief: as §1
Aspergillus fumigatus = test: Antifungal activity against Aspergillus fumigatus 07544 assessed as growth inhibition by automatic microplate reader analysis; type: functional; method in brief: as §1
Cryptococcus neoformans = test: Antifungal activity against Cryptococcus neoformans 32609 assessed as growth inhibition by automatic microplate reader analysis; type: functional; method in brief: as §1

## C[C@@H](O)/C=C/C=C/[C@H]1OC[C@H]2[C@@H](O)[C@@H](O)[C@H](O)C[C@@H]21
Nakaseomyces glabratus
  MIC80: > 64 µg/mL
A549
  inhibition: inactive
Candida albicans [1]
  MIC80: > 64 µg/mL
Trichophyton rubrum
  MIC80: > 64 µg/mL
Candida parapsilosis
  MIC80: > 64 µg/mL
MG-63
  inhibition: inactive
Candida albicans [2]
  MIC80: > 64 µg/mL
Nannizzia gypsea
  MIC80: > 64 µg/mL
Aspergillus fumigatus
  MIC80: > 64 µg/mL
Cryptococcus neoformans
  MIC80: > 64 µg/mL

## C/C=C/C=C/C=C/[C@H]1C[C@@H](O)C[C@H](O)[C@@H]1CO
Nakaseomyces glabratus
  MIC80: 16 µg/mL
A549
  inhibition: inactive
Candida albicans [1]
  MIC80: 16 µg/mL
Trichophyton rubrum
  MIC80: 8 µg/mL
Candida parapsilosis
  MIC80: 16 µg/mL
MG-63
  inhibition: inactive
Candida albicans [2]
  MIC80: 16 µg/mL
Nannizzia gypsea
  MIC80: 16 µg/mL
Aspergillus fumigatus
  MIC80: > 64 µg/mL
Cryptococcus neoformans
  MIC80: 8 µg/mL

## C/C=C/C=C/C=C/[C@H]1C[C@@H](O)[C@H](O)[C@H](O)[C@@H]1CO
Nakaseomyces glabratus
  MIC80: > 64 µg/mL
A549
  inhibition: inactive
Candida albicans [1]
  MIC80: > 64 µg/mL
Trichophyton rubrum
  MIC80: > 64 µg/mL
Candida parapsilosis
  MIC80: > 64 µg/mL
MG-63
  inhibition: inactive
Candida albicans [2]
  MIC80: 16 µg/mL
Nannizzia gypsea
  MIC80: > 64 µg/mL
Aspergillus fumigatus
  MIC80: > 64 µg/mL
Cryptococcus neoformans
  MIC80: > 64 µg/mL

## C/C=C/C=C/C=C/[C@H]1C[C@@H](O)[C@H](O)C(=O)[C@@H]1CO
Nakaseomyces glabratus
  MIC80: 16 µg/mL
A549
  inhibition: inactive
Candida albicans [1]
  MIC80: 16 µg/mL
Trichophyton rubrum
  MIC80: 16 µg/mL
Candida parapsilosis
  MIC80: 16 µg/mL
MG-63
  inhibition: inactive
Candida albicans [2]
  MIC80: 16 µg/mL
Nannizzia gypsea
  MIC80: > 64 µg/mL
Aspergillus fumigatus
  MIC80: > 64 µg/mL
Cryptococcus neoformans
  MIC80: 16 µg/mL

## COc1cccc2c1C(=O)c1c(O)c3c(c(O)c1C2=O)C[C@@](O)(C(=O)CO)C[C@@H]3O[C@H]1C[C@H](N)[C@H](O)[C@H](C)O1 [DOXORUBICIN]
A549
  IC50: Not Active
MG-63
  inhibition: inactive

## OC(Cn1cncn1)(Cn1cncn1)c1ccc(F)cc1F [FLUCONAZOLE]
Nakaseomyces glabratus
  MIC80: 2 µg/mL
Candida albicans [1]
  MIC80: 0.25 µg/mL
Trichophyton rubrum
  MIC80: 1 µg/mL
Candida parapsilosis
  MIC80: 1 µg/mL
Candida albicans [2]
  MIC80: 0.25 µg/mL
Nannizzia gypsea
  MIC80: 8 µg/mL
Aspergillus fumigatus
  MIC80: > 64 µg/mL
Cryptococcus neoformans
  MIC80: 1 µg/mL

## CCC(C)n1ncn(-c2ccc(N3CCN(c4ccc(OCC5COC(Cn6cncn6)(c6ccc(Cl)cc6Cl)O5)cc4)CC3)cc2)c1=O (configuration not stated) [ITRACONAZOLE]
Nakaseomyces glabratus
  MIC80: 2 µg/mL
Candida albicans [1]
  MIC80: 4 µg/mL
Trichophyton rubrum
  MIC80: 2 µg/mL
Candida parapsilosis
  MIC80: 8 µg/mL
Candida albicans [2]
  MIC80: 4 µg/mL
Nannizzia gypsea
  MIC80: 4 µg/mL
Aspergillus fumigatus
  MIC80: 32 µg/mL
Cryptococcus neoformans
  MIC80: 4 µg/mL

## CC(=O)N1CCN(c2ccc(OCC3COC(Cn4ccnc4)(c4ccc(Cl)cc4Cl)O3)cc2)CC1 (configuration not stated) [KETOCONAZOLE]
Nakaseomyces glabratus
  MIC80: 0.125 µg/mL
Candida albicans [1]
  MIC80: 0.125 µg/mL
Trichophyton rubrum
  MIC80: 0.0625 µg/mL
Candida parapsilosis
  MIC80: 0.25 µg/mL
Candida albicans [2]
  MIC80: 0.0625 µg/mL
Nannizzia gypsea
  MIC80: 0.125 µg/mL
Aspergillus fumigatus
  MIC80: 2 µg/mL
Cryptococcus neoformans
  MIC80: 0.25 µg/mL

## CN(C/C=C/C#CC(C)(C)C)Cc1cccc2ccccc12 [TERBINAFINE]
Nakaseomyces glabratus
  MIC80: 8 µg/mL
Candida albicans [1]
  MIC80: 64 µg/mL
Trichophyton rubrum
  MIC80: 1 µg/mL
Candida parapsilosis
  MIC80: 8 µg/mL
Candida albicans [2]
  MIC80: > 64 µg/mL
Nannizzia gypsea
  MIC80: 0.25 µg/mL
Aspergillus fumigatus
  MIC80: 4 µg/mL
Cryptococcus neoformans
  MIC80: 8 µg/mL

## C[C@@H](c1ncncc1F)[C@](O)(Cn1cncn1)c1ccc(F)cc1F [VORICONAZOLE]
Nakaseomyces glabratus
  MIC80: 0.25 µg/mL
Candida albicans [1]
  MIC80: 0.25 µg/mL
Trichophyton rubrum
  MIC80: 0.125 µg/mL
Candida parapsilosis
  MIC80: 2 µg/mL
Candida albicans [2]
  MIC80: 0.5 µg/mL
Nannizzia gypsea
  MIC80: 0.5 µg/mL
Aspergillus fumigatus
  MIC80: 4 µg/mL
Cryptococcus neoformans
  MIC80: 0.25 µg/mL
